Experimental data: ChEMBL document CHEMBL3352193, “Synthesis of novel substituted purine derivatives and identification of the cell death mechanism” (Eur J Med Chem, 2015)
Activity calls are given as the source filed them. The calls are words filed in the database; no cut-off is given here.

Assays:
[1] = Cytotoxicity against human HuH7 cells after 72 hrs by SRB assay; format: functional, cell-based; details: Huh-7, 72 h
Outline: (§1)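 Sulforhodamine B assay. Cells seeded at 2000–10,000/well and treated the next day in triplicate with ten concentrations (DMSO vehicle, under 1% final) for 24, 48 or 72 h at 37 °C, 5% CO2. Fixed with ice-cold TCA for 1 h at 4 °C, stained with 0.4% SRB in 1% acetic acid, dye solubilized in 10 mM Tris base, A515 read. % inhibition = 100 × (1 − OD drug/OD DMSO). IC50 taken from dose–response curves.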

[2] = Cytotoxicity against human HCT116 cells after 72 hrs by SRB assay; format: functional, cell-based; details: HCT-116, 72 h
Outline: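 SRB screen. Cells seeded at 2000–10,000/well and treated next day for 72 h with 40, 20, 10, 5 and 2.5 µM (DMSO under 1%). TCA fixation, 0.4% SRB staining, Tris solubilization, absorbance at 515 nm. Growth inhibition calculated relative to DMSO-only wells. IC50 derived from the five-concentration inhibition percentages.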

T47D = experiment: Cytotoxicity against human T47D cells after 72 hrs by SRB assay; format: functional, cell-based
HepG2 [3] = experiment: Cytotoxicity against human HepG2 cells after 72 hrs by SRB assay; format: functional, cell-based; details: HepG2, 72 h; outline: as §1
[4] = Cytotoxicity against human Hep3B cells after 72 hrs by SRB assay; format: functional, cell-based, Hep 3B2
Outline: (§2)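 Liver cancer cell panel, SRB assay after 72 h exposure to ten concentrations (DMSO vehicle under 1%). TCA-fixed, SRB-stained, absorbance at 515 nm. Percent cell death calculated against DMSO-only wells, and IC50 read from dose–response curves.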

PLC = experiment: Cytotoxicity against human PLC cells after 72 hrs by SRB assay; format: functional, cell-based; outline: as §2
[5] = Cytotoxicity against human SKHEP1 cells after 72 hrs by SRB assay; format: functional, cell-based; details: SK-HEP1, 72 h; outline: as §2
[6] = Cytotoxicity against human Mahlavu cells after 72 hrs by SRB assay; format: functional, cell-based; outline: as §1
[7] = Cytotoxicity against human FOCUS cells after 72 hrs by SRB assay; format: functional, cell-based; outline: as §1
[8] = Cytotoxicity against human SNU182 cells after 72 hrs by SRB assay; format: functional, cell-based; details: SNU-182, 72 h; outline: as §2
[9] = Cytotoxicity against human SNU475 cells after 72 hrs by SRB assay; format: functional, cell-based, SNU-475; details: snu-475; outline: as §2
Huh-7 [10] = experiment: Cytotoxicity against human HuH7 cells assessed as condensed apoptotic nuclei after 72 hrs by Hoechst […] staining-based fluorescence microscopy; format: functional, cell-based
FOCUS = experiment: Cytotoxicity against human FOCUS cells assessed as condensed apoptotic nuclei after 72 hrs by Hoechst […] staining-based fluorescence microscopy; format: functional, cell-based
Mahlavu [11] = experiment: Induction of apoptosis in human Mahlavu cells assessed as PARP cleavage at IC50 after 72 hrs by Western blotting analysis; format: functional, cell-based
Mahlavu [12] = experiment: Induction of […] in human Mahlavu cells assessed as PARP cleavage at IC50 after 72 hrs by Western blotting analysis; format: functional, cell-based
Mahlavu [13] = experiment: Induction of apoptosis in human Mahlavu cells assessed as Bcl2 expression at IC50 after 72 hrs by Western blotting analysis; format: functional, cell-based
Mahlavu [14] = experiment: Induction of apoptosis in human Mahlavu cells assessed as total cytochrome c level at IC50 after 72 hrs by Western blotting analysis; format: functional, cell-based
Huh-7 [15] = experiment: Reduction in intrinsic cellular ATP consumption in human HuH7 cells at IC50 after 24 hrs by bioluminescence assay; format: functional, cell-based
Outline: (§3)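 Cells treated for 24 h, with staurosporine as positive control and DMSO-only controls. 20 µg lysate protein in kinase buffer (40 mM Tris-HCl pH 7.6, 20 mM MgCl2, 0.1 mg/ml BSA), no exogenous ATP added. Luciferase ATP-detection reagent added, 10 min in the dark at room temperature, then luminescence read. Higher signal taken as reduced ATP consumption.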

Mahlavu [16] = experiment: Reduction in intrinsic cellular ATP consumption in human Mahlavu cells at IC50 after 24 hrs by bioluminescence assay; format: functional, cell-based; outline: as §3
[17] = Cytotoxicity against human HuH7 cells after 24 hrs by SRB assay; format: functional, cell-based; details: Huh-7, 24 h; outline: as §1
HepG2 [18] = experiment: Cytotoxicity against human HepG2 cells after 24 hrs by SRB assay; format: functional, cell-based; details: HepG2, 24 h; outline: as §1
[19] = Cytotoxicity against human Mahlavu cells after 24 hrs by SRB assay; format: functional, cell-based; outline: as §1
[20] = Cytotoxicity against human FOCUS cells after 24 hrs by SRB assay; format: functional, cell-based; outline: as §1
[21] = Cytotoxicity against human HuH7 cells after 48 hrs by SRB assay; format: functional, cell-based; details: Huh-7, 48 h; outline: as §1
HepG2 [22] = experiment: Cytotoxicity against human HepG2 cells after 48 hrs by SRB assay; format: functional, cell-based; details: HepG2, 48 h; outline: as §1
[23] = Cytotoxicity against human Mahlavu cells after 48 hrs by SRB assay; format: functional, cell-based; outline: as §1
[24] = Cytotoxicity against human FOCUS cells after 48 hrs by SRB assay; format: functional, cell-based; outline: as §1
Huh-7 [25] = experiment: Cytotoxicity against human HuH7 cells at 2.5 to 40 uM by RT-CES method; format: functional, cell-based; details: TDE = time-dependent effect
Outline: (§4)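 Real-time impedance sensing (xCELLigence) on E-96 plates, run in triplicate. 2000 cells/well seeded; the next day medium was partly replaced and the compound added at 40, 20, 10, 5 or 2.5 µM, with DMSO-only and medium-only wells. Cell Index recorded every 30 min for at least 120 h at 37 °C, 5% CO2.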

HepG2 [26] = experiment: Cytotoxicity against human HepG2 cells at 2.5 to 40 uM by RT-CES method; format: functional, cell-based; details: TDE = time-dependent effect; outline: as §4
Mahlavu [27] = experiment: Cytotoxicity against human Mahlavu cells at 2.5 to 40 uM by RT-CES method; format: functional, cell-based; details: TDE = time-dependent effect; outline: as §4
Huh-7 [28] = experiment: Induction of senescence in human HuH7 cells at IC50 to IC100 after 3 to 6 days by BrdU staining-based assay; format: functional, cell-based
Outline: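 Huh7 cells (5000) on coverslips in 6-well plates, treated with compound at IC50 and IC100, doxorubicin 25 ng/ml, or DMSO for 3 and 6 days. Medium refreshed 24 h before assay, containing 30 µM BrdU in one plate. SA-β-gal staining and BrdU incorporation assessed in parallel.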

Huh-7 [29] = experiment: Cytotoxicity against human HuH7 cells measured every 30 mins up to 120 hrs by RT-CES method
HepG2 [30] = experiment: Cytotoxicity against human HepG2 cells measured every 30 mins up to 120 hrs by RT-CES method
Mahlavu [31] = experiment: Cytotoxicity against human Mahlavu cells measured every 30 mins up to 120 hrs by RT-CES method

FC(F)(F)c1ccc(N2CCN(c3ncnc4c3ncn4C3CCCC3)CC2)cc1
IC50 [1]: 200 nM
IC50 [2]: < 100 nM
IC50 (T47D): < 100 nM
IC50 (HepG2 [3]): 200 nM
IC50 [4]: 800 nM
IC50 (PLC): 6400 nM
IC50 [5]: 200 nM
IC50 [6]: 100 nM
IC50 [7]: 100 nM
IC50 [8]: 9600 nM
IC50 [9]: Not Active
Activity (Huh-7 [10]): Active
Activity (FOCUS): Active
Activity (Mahlavu [11]): inactive
Activity (Mahlavu [12]): inactive
Activity (Mahlavu [13]): inactive
Activity (Mahlavu [14]): inactive
Activity (Huh-7 [15]): Active
Activity (Mahlavu [16]): Active
IC50 [17]: 2700 nM
IC50 (HepG2 [18]): 1200 nM
IC50 [19]: 50100 nM
IC50 [20]: 16700 nM
IC50 [21]: 1400 nM
IC50 (HepG2 [22]): 800 nM
IC50 [23]: 300 nM
IC50 [24]: 300 nM
Activity (Huh-7 [25]): tde
Activity (HepG2 [26]): tde
Activity (Mahlavu [27]): tde
Activity (Huh-7 [28]): Active
Activity (Huh-7 [29]): Dose-dependent effect
Activity (HepG2 [30]): Dose-dependent effect
Activity (Mahlavu [31]): Dose-dependent effect
